ChEMBL document CHEMBL2151035, “Diarylcyclopentendione metabolite obtained from a Preussia typharum isolate procured using an unconventional cultivation approach” (J Nat Prod, 2012)
Active and inactive are the calls of the source. The rule behind the calls is not given here.

What was measured:
[1] = tested on: Staphylococcus aureus; assay: Antibacterial activity against methicillin-resistant Staphylococcus aureus up to 30 uM after 24 hrs; assay type: functional, organism-based
[2] = tested on: Klebsiella pneumoniae; assay: Antibacterial activity against Klebsiella pneumoniae up to 30 uM after 24 hrs; assay type: functional, organism-based
[3] = tested on: Aspergillus fumigatus; assay: Antifungal activity against Aspergillus fumigatus up to 30 uM after 48 hrs; assay type: functional, organism-based
[4] = tested on: Radical scavenging activity; assay: Antioxidant activity assessed as DPPH free radical scavenging activity up to 30 uM after 30 mins; assay type: functional
Procedure, shortened: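 Samples from 10 mM DMSO stocks were diluted in 2-propanol and mixed with DPPH in 2-propanol (40 uM solution as added). Controls were ascorbic acid (positive) and 2-propanol vehicle (negative). Plates were shaken and left for 30 min, then absorbance was read at 520 nm. Percent inhibition was calculated against control wells, in triplicate. IC50 is the concentration scavenging 50% of DPPH radicals.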

[5] = tested on: Radical scavenging activity; assay: Antioxidant activity assessed as DPPH free radical scavenging activity after 30 mins; assay type: functional
Procedure, shortened: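 Test samples taken up as 10 mM DMSO stocks, dissolved in 2-propanol. 50 μL of sample, or 2-propanol vehicle as negative control, mixed with 150 μL DPPH in 2-propanol (40 uM). Shaken, stood 30 min, absorbance read at 520 nm. Percent inhibition computed against control wells. Triplicates. IC50 taken as the concentration scavenging 50% of DPPH radicals. Ascorbic acid as positive control.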

Row | Compound | Activity [1] | Activity [2] | Activity [3] | Activity [4] | IC50 [5] [µM]
1 | COc1cc(C)c(Oc2cc(C)cc(O)c2)c(O)c1 | inactive | inactive | inactive | inactive | –
2 | COc1cc(C)c(Oc2cc(C)cc(OC)c2O)c(O)c1 | inactive | inactive | inactive | – | 7.9
3 | COc1cc(C)c(Oc2cc(C)cc(O)c2O)c(O)c1 | inactive | inactive | inactive | – | 11.6
4 | COc1cc(C2=CC(=O)[C@@](C)(c3ccc(O)c(OC)c3)C2=O)ccc1O | inactive | inactive | inactive | inactive | –
5 | O=C1O[C@H]([C@@H](O)CO)C(O)=C1O [ASCORBIC ACID] | – | – | – | – | 5.6
